# pCIP destab: compounds decreasing mouse p/CIP protein stability | Q05BA5 | F442A p/CIP-EGFP cells, EGFP fluorescence, 16 h | decrease of EGFP signal, % at 10 µM | 290,000 compounds, 0.01% hits | AID 1984;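 active = EGFP signal decrease of at least 30% at 10 µM or well 3 SD below plate mean, unless failing retest; inactive = the rest, including hits failing retest or dose response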
# NCF1 inh: inhibitors of human p47phox binding; 220,000 compounds, 0.53% hits; inhibition, % at 24.7 µM; P14598; p47phox/p22phox peptide binding, fluorescence polarization, 2 h;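 active = inhibition above about 30%, limit read from the data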;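 also: 0% = p47phox with labelled peptide and 100% = labelled peptide alone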
# Target sequence (P14598 whole entry, looked up): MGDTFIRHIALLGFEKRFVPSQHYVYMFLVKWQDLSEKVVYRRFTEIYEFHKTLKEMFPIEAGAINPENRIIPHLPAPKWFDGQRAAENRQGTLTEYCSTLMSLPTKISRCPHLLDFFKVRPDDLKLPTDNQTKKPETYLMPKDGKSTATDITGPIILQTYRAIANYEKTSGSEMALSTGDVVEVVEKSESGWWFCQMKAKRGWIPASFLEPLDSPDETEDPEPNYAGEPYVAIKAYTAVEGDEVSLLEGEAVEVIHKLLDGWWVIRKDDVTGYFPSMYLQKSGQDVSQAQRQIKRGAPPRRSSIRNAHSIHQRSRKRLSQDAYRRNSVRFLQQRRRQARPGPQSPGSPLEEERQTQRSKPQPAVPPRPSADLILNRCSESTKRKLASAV
# RAM inhibit: inhibitors of the yeast RAM network; 190,000 compounds, 1.8% hits; S. cerevisiae dse1pr::URA3 reporter, 5-FOA growth OD615, 2 d; analog-sensitive cbk1-as2 kinase mutant strain; AID 868; inhibition, % at 50 µM;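 active = inhibition above a set limit, 3 SD over mean compound inhibition, cut at about 8.4% in these data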;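 also: 0% = DMSO-only wells with no growth and 100% = 10 µM 1-NA-PP1 full growth; inhibition rescues growth on 5-FOA so higher OD means more RAM inhibition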
# Dynein transport: dynein cargo transport inhibition; 3617.4 mouse cells, GR-EGFP nuclear translocation imaging; test concentration mostly 20 µM; stimulated with dexamethasone, 1 µM; hits give low values; z-score, hits read low; 220,000 compounds, 0.47% hits;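 active = plate z-score of nuclear minus cytoplasmic receptor signal below a set negative limit, without overly bright fluorescence or cell loss, cut at about -3.5 in these data, passing the limit was not always enough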;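 also: z-score of nuclear minus cytoplasmic ring GR-EGFP intensity difference per well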
#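 Also added: dexamethasone, 1.0 µM final. Medium: tet-free, stripped-serum medium. Detection: fixed, Hoechst-stained cells imaged at 10x for EGFP. Read-out: nuclear-to-cytoplasmic GR-EGFP distribution per well. Times: induction 48 h, compound 1 h, agonist 30 min.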
# Numbers without * were called inactive; · = no result given; + = active, no number. Shown are actives, neighbours in structure and some others; about 1.9% of the full set was active somewhere.
SMILES,pCIP destab,NCF1 inh,RAM inhibit,Dynein transport
CCc1nnc(NC(=O)CCC(=O)N2CCCC2)s1,-3.6,89.9*,2.0,-0.606
CCCCc1ccc(-c2nc(-c3ccncc3)no2)cc1,-18.2,61.5*,4.9,1.08
COCCN=c1scc(-c2cccs2)n1/N=C/c1ccc(O)c(O)c1O,-16.4,8.1,9.6*,-2.96
COc1ccc(N2C(=O)N(Cc3cccc(F)c3)c3ccccc3S2(=O)=O)cc1,-2.5,1.2,8.8*,0.781
CCc1ccc(/C=N/NC(=S)NCCc2ccccc2)cc1,-6.7,-22.0,8.5*,-0.499
Cc1ccc(C(=O)N2CCCC2)cc1Br,-14.4,92.2*,0.8,-0.475
Cc1ccc2nc3cc([N+](=O)[O-])cc([N+](=O)[O-])c3cc2c1,-15.8,-10.5,3.4,-6.25*
Cc1ccc(C(C(=O)NC(C)(C)C)N(Cc2cccs2)C(=O)c2ccc3c(c2)OCCO3)cc1 (stereo not drawn),-4.0,51.7*,0.8,-0.248
O=[N+]([O-])c1ccc(S(=O)(=O)CC(CN2CCOCC2)N2CCOCC2)cc1 (stereo not drawn),-8.0,-4.6,0.5,-0.281
O=C(NC1CCCC1)C(c1ccncc1)N(C(=O)Cn1nnc(-c2ccccc2F)n1)c1cccc(F)c1 (stereo not drawn),-2.0,·,·,·
N#C/C(=C\c1ccc(C(=O)O)cc1)c1nc2sc3c(c2c(=O)[nH]1)CCCC3,-53.5,103.8*,·,-1.35
Cc1ccc(NC(=O)CCC(=O)OCC(=O)c2ccc(Oc3ccc([N+](=O)[O-])cc3)cc2)cc1C,11.5,-19.1,10.6*,-0.688
Cc1ccc(N2CC(O)=C(c3nc4ccccc4c(=O)[nH]3)C2=N)cc1C,-3.7,-9.4,4.2,1.62
COc1ccc(-c2nc(CSCC(=O)NCCCN3CCCC3=O)c(C)o2)cc1,7.4,·,·,·
O=S(=O)(c1ccccc1)N1N=C(c2ccc(O)cc2)CC1c1ccco1 (stereo not drawn),12.3,·,·,·
c1ccc(-c2nc(NCc3ccco3)c3oc4ccccc4c3n2)cc1,4.8,-51.6,11.2*,-1.07
Cn1c(N)c(C#N)c2c(c1=S)CSC(C)(C)C2,-9.5,4.1,0.3,-0.981
COc1ccccc1N1CCN(C2CCCN(C(=O)c3cc(C4CC4)on3)C2)CC1 (stereo not drawn),-1.4,·,·,·
CC(C)c1ccc(C(=O)NC(=S)Nc2ccc3[nH]c(=O)[nH]c3c2)cc1,-10.6,-5.5,·,0.644
O=c1oc2ccc3ccccc3c2cc1-c1nnc(-c2ccccc2)o1,-16.5,-0.6,3.2,-1.29
O=C(CSc1nnc(-c2ccc(Cl)s2)o1)N1CCc2ccccc21,-3.5,·,·,1.5
Cc1ccccc1C(=O)Nc1ccc2c(C#N)c3nc4ccccc4nc3n2c1,-12.1,33.5*,4.0,-0.145
CN(c1ccccc1)S(=O)(=O)c1cccc(NC(=O)C2CC(=O)N(Cc3ccccc3)C2)c1 (stereo not drawn),-10.9,+,·,-0.482
COc1cccc(N2CCN(S(=O)(=O)c3ccc(-n4cnnn4)cc3)CC2)c1,-1.8,·,·,·
OC1=C(O)c2nc3cc(F)ccc3nc21,-2.9,-9.6,·,2.47
SMILES,pCIP destab,NCF1 inh,RAM inhibit,Dynein transport
Cc1ccccc1N(C)S(=O)(=O)c1ccc2[nH]cc(C(=O)NCC3CCCO3)c(=O)c2c1 (stereo not drawn),5.2,-15.0,1.8,0.35
CCc1ccc(N/C(SCc2ccccc2C)=C(/C#N)C(=O)NCc2ccco2)cc1,-6.3,-15.2,11.0*,-0.123
CC(Oc1ccc(F)cc1)C(=O)Nc1ccccc1N1CCCCC1 (stereo not drawn),4.2,·,·,·
COc1cc2c(cc1NC(=O)c1cccc(F)c1)CCCC2,-7.9,-4.4,3.1,0.0899
Cc1nn(Cc2ccccc2)c(C)c1NC(=O)CSc1nc2c(c(C(F)(F)F)n1)CCc1ccccc1-2,-1.5,41.7*,-0.4,0.524
CCn1c(Cc2c(C)[nH]c3ccccc23)nnc1SCC(=O)NCc1ccco1,1.5,-1.9,-0.9,0.654
O=C(/C=C/Sc1ccccc1)c1ccc(Cl)cc1,-1.9,-12.2,1.5,-2.73
Cc1ccccc1NC(=O)c1cc[n+]([O-])cc1,3.9,·,·,·
O=C(OCc1ccc([N+](=O)[O-])cc1)C1CCN(S(=O)(=O)c2ccccc2)CC1,6.4,-5.0,9.1*,1.39
O=C(N[C@@H](Cc1ccccc1)C(=O)OCc1ccccc1)c1nc[nH]c1C(=O)NCc1ccccc1,-11.0,·,9.2*,-0.378
Cc1cccc(COCC(Cc2ccccc2)N2CCN(C(=O)c3ccc(Cl)c(Cl)c3)CCC2=O)c1 (stereo not drawn),-10.8,-2.6,10.3*,-0.328
